Experimental data taken from ChEMBL document CHEMBL1944559, “Phosphodiesterase inhibitors. Part 3: Design, synthesis and structure-activity relationships of dual PDE3/4-inhibitory fused bicyclic heteroaromatic-dihydropyridazinones with anti-inflammatory and bronchodilatory activity” (Bioorg Med Chem, 2012).

Experiments:
[1] = target: T1, 3',5'-cyclic-AMP phosphodiesterase 4B (Homo sapiens, UniProt Q07343); experiment: Inhibition of human PDE4B catalytic domain
Summary of the method: (§1)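 IC50 determined in enzyme inhibition assays on the core catalytic domains of PDE3A and PDE4B, following previously reported protocols, from at least three experiments; roflumilast run as positive control.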

[2] = target: T2, cGMP-inhibited 3',5'-cyclic phosphodiesterase 3A (Homo sapiens, UniProt Q14432); experiment: Inhibition of human PDE3A catalytic domain; summary of the method: as §1
T2 sequence (Q14432 whole entry, the tested form may be a part): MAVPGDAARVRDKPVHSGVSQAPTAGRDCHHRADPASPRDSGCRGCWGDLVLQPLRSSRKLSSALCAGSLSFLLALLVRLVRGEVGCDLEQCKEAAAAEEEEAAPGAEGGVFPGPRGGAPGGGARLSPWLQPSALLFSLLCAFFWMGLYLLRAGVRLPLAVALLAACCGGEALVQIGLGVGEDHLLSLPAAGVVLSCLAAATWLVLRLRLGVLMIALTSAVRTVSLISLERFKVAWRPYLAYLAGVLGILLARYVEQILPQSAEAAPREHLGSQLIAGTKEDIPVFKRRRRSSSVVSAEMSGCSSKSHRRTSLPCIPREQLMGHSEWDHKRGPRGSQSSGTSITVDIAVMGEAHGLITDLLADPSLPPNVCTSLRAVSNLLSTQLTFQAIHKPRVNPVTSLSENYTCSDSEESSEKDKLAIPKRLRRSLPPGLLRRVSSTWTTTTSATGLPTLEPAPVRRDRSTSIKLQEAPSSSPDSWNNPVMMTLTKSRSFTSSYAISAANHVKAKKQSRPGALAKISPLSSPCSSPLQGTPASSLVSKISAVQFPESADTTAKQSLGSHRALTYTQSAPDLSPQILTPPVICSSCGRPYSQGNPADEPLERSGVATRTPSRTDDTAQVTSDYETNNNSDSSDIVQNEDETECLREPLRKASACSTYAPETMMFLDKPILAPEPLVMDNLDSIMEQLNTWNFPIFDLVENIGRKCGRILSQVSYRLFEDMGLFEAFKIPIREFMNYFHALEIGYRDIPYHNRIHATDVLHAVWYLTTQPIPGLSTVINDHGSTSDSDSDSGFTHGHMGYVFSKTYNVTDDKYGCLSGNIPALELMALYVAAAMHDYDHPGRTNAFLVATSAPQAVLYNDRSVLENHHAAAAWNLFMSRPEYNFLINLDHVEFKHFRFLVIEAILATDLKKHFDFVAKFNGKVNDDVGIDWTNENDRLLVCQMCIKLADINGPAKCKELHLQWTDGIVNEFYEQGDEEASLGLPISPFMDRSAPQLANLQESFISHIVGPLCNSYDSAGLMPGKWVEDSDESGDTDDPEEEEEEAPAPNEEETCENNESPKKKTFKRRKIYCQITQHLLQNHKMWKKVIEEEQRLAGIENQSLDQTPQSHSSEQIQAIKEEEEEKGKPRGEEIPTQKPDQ

[3] = tested on: Rattus norvegicus; experiment: Antiinflammatory activity in Wistar rat assessed as inhibition of LPS-induced TNFalpha release at 1 mg/kg, po; format: functional
[4] = tested on: Cavia porcellus; experiment: Inhibition of histamine-induced bronchoconstriction in Hartley guinea pig at 1 mg/kg, po administered 30 mins prior histamine challenge; format: functional
Summary of the method: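 Oral dosing at 1 mg/kg in guinea pigs before histamine challenge, by an established procedure; scored against control as ++ (≥70% inhibition of bronchoconstriction) or + (30–69%).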

[5] = tested on: Cavia porcellus; experiment: Inhibition of histamine-induced bronchoconstriction in Hartley guinea pig at 0.1 mg/kg, iv administered 30 mins prior histamine challenge; format: functional
Summary of the method: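 Guinea pigs given compound iv at 0.1 mg/kg before histamine challenge; bronchoconstriction measured by an established procedure; result expressed as % inhibition of constriction relative to control.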

[6] = target: T1, 3',5'-cyclic-AMP phosphodiesterase 4B; experiment: Ratio of KCA-1450 IC50 to compound IC50 for human PDE4B catalytic domain
[7] = target: T2, cGMP-inhibited 3',5'-cyclic phosphodiesterase 3A; experiment: Ratio of KCA-1450 IC50 to compound IC50 for human PDE3A catalytic domain

T1 sequence (Q07343 whole entry, the tested form may be a part): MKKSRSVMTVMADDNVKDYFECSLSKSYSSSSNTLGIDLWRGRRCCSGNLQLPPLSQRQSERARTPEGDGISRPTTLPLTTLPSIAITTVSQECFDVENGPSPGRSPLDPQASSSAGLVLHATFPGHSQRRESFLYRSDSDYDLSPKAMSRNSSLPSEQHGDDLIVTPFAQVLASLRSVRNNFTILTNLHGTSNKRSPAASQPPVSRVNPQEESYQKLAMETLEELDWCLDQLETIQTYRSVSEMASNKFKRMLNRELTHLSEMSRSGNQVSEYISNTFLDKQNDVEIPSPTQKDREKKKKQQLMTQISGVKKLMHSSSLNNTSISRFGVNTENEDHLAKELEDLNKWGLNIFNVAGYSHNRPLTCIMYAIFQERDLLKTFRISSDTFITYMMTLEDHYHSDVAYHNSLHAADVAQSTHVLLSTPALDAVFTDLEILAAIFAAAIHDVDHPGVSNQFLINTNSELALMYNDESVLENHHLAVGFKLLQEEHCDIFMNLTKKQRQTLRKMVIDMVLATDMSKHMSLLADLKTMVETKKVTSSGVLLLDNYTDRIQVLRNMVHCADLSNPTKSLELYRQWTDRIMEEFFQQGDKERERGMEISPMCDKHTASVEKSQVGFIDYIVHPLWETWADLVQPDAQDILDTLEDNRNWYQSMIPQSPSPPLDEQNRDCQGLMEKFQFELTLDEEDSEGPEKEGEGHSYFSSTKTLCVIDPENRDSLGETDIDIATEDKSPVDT

SMILES | IC50 [1] [nM] | IC50 [2] [nM] | Ratio IC50 [6] | Ratio IC50 [7] | inhibition in vivo at 1 mg/kg [3] [%] | inhibition in vivo at 1 mg/kg [4] [%] | inhibition in vivo at 0.1 mg/kg [5] [%]
COc1ccc(C2=NNC(=O)CC2C)c2nc(C(F)(F)F)nn12 (racemic) | 430 | 10200 |  |  |  |  | 
COc1ccc(C2=NNC(=O)CC2C)n2cc(C(F)(F)F)nc12 (racemic) | 260 | 1450 |  |  | 62 | > 30 | 99
COc1ccc(C2=NNC(=O)CC2C)c2ccc(C(F)(F)F)nc12 (racemic) | 350 | 970 |  | 2.5 | 68 | ≥ 70 | 99
COc1ccc(C2=NNC(=O)CC2C)c2cc(C(F)(F)F)oc12 (racemic) | 380 | 19800 |  |  |  |  | 
CCc1cc2c(C3=NNC(=O)CC3C)ccc(OC)n2c1 (racemic) | 3490 | 20700 |  |  |  |  | 

More lines, main results first:

IC50 [1] [nM] | IC50 [2] [nM] | Ratio IC50 [6] | Ratio IC50 [7] | SMILES | inhibition in vivo at 1 mg/kg [3] [%] | inhibition in vivo at 1 mg/kg [4] [%] | inhibition in vivo at 0.1 mg/kg [5] [%]
1010 | 5740 |  |  | COc1ccc(C2=NNC(=O)CC2C)c2oc(C(F)(F)F)nc12 (racemic) |  |  | 
1520 | 6430 |  |  | COc1ccc(C2=NNC(=O)CC2C)c2nc(C(F)(F)F)oc12 (racemic) |  |  | 
21 | 150 | 3 | 16 | COc1ccc(C2=NNC(=O)CC2C)c2sc(C(F)(F)F)nc12 (racemic) | 80 | ≥ 70 | 97
280 | 2850 |  |  | COc1ccc(C2=NNC(=O)CC2C)c2cc(C(F)(F)F)sc12 (racemic) |  |  | 17
300 | 22200 |  |  | COc1ccc(C2=NNC(=O)CC2C)c2[nH]c(C(F)(F)F)nc12 (racemic) |  |  | 
